Measured values published in ChEMBL document CHEMBL2040750, “Hybrids of ravuconazole: synthesis and biological evaluation” (2012).
≈ marks a conversion by molar mass, not a printed value. Calls of active or inactive are those of the source. The rule behind the calls is not given here.

Assays:
Type in all cases: functional
Candida albicans [1] = experiment: Antifungal activity Candida albicans NCIM 3471 after 24 to 72 hrs by NCCLS method
Outline: (§1)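 Broth microdilution MIC per NCCLS. Compounds dissolved in DMSO, serially diluted in growth medium, incubated at 37 °C. Read at 24 h for bacteria and 24–72 h for fungi. MIC90 taken as the first well with about 90% growth reduction relative to the drug-free well.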

Pseudomonas aeruginosa [2] = experiment: Antibacterial activity Pseudomonas aeruginosa NCIM 2036 after 24 hrs by NCCLS method; outline: as §1
Escherichia coli [3] = experiment: Antibacterial activity Escherichia coli NCIM 2109 at 100 ug/disc by agar-well diffusion assay; conditions: for zone of inhibition at 100 µg/disc: read-out: DIZ
Outline: (§2)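 Agar-well diffusion screen against standard strains. Zone of inhibition is the read-out. Chloramphenicol, nystatin and ravuconazole were run as positive controls.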

Staphylococcus aureus [4] = experiment: Antibacterial activity Staphylococcus aureus NCIM 2079 at 100 ug/disc by agar-well diffusion assay; conditions: for zone of inhibition at 100 µg/disc: read-out: DIZ; outline: as §2
Pseudomonas aeruginosa [5] = experiment: Antibacterial activity Pseudomonas aeruginosa NCIM 2036 at 100 ug/disc by agar-well diffusion assay; conditions: for zone of inhibition at 100 µg/disc: read-out: DIZ; outline: as §2
Staphylococcus aureus [6] = experiment: Antibacterial activity Staphylococcus aureus NCIM 2079 after 24 hrs by NCCLS method; outline: as §1
Bacillus subtilis [7] = experiment: Antibacterial activity Bacillus subtilis NCIM 2250 after 24 hrs by NCCLS method; outline: as §1
Bacillus subtilis [8] = experiment: Antibacterial activity Bacillus subtilis NCIM 2250 at 100 ug/disc by agar-well diffusion assay; conditions: for zone of inhibition at 100 µg/disc: read-out: DIZ; outline: as §2
Aspergillus niger [9] = experiment: Antifungal activity Aspergillus niger NCIM 545 after 24 to 72 hrs by NCCLS method; outline: as §1
Aspergillus niger [10] = experiment: Antifungal activity Aspergillus niger NCIM 545 at 100 ug/disc by agar-well diffusion assay; conditions: for zone of inhibition at 100 µg/disc: read-out: DIZ; outline: as §2
Candida albicans [11] = experiment: Antifungal activity Candida albicans NCIM 3471 at 100 ug/disc by agar-well diffusion assay; conditions: for zone of inhibition at 100 µg/disc: read-out: DIZ; outline: as §2
Escherichia coli [12] = experiment: Antibacterial activity Escherichia coli NCIM 2109 after 24 hrs by NCCLS method; outline: as §1

SMILES	MIC (Candida albicans [1])	zone of inhibition at 100 µg/disc (Escherichia coli [3])	zone of inhibition at 100 µg/disc (Staphylococcus aureus [4])	MIC (Staphylococcus aureus [6]; NCIM 2079, 24 h)	MIC (Aspergillus niger [9])	zone of inhibition at 100 µg/disc (Aspergillus niger [10])	zone of inhibition at 100 µg/disc (Candida albicans [11])	MIC (Escherichia coli [12]; NCIM 2109, 24 h)	MIC (Pseudomonas aeruginosa [2]; NCIM 2036, 24 h)	zone of inhibition at 100 µg/disc (Pseudomonas aeruginosa [5])	MIC (Bacillus subtilis [7])	diameter of the inhibition zone (DIZ) (Bacillus subtilis [8])	diameter of the inhibition zone (DIZ) (Staphylococcus aureus [4])	MIC (Staphylococcus aureus [6])	diameter of the inhibition zone (DIZ) (Candida albicans [11])	diameter of the inhibition zone (DIZ) (Escherichia coli [3])	other results
Fc1ccc(/C(Cn2cncn2)=N\Nc2nc(-c3ccc(Cl)cc3)cs2)cc1	32 µg/mL (≈ 77.5 µM)	15.9 mm	22.3 mm	64 µg/mL (≈ 155 µM)	16 µg/mL (≈ 38.8 µM)	20.7 mm	18.8 mm	> 64 µg/mL									MIC (Pseudomonas aeruginosa [2]): inactive; diameter of the inhibition zone (DIZ) (Pseudomonas aeruginosa [5]): inactive; MIC (Bacillus subtilis [7]; NCIM 2250, 24 h): 32 µg/mL (≈ 77.5 µM); zone of inhibition at 100 µg/disc (Bacillus subtilis [8]): 20.5 mm
Clc1ccc(/C(Cn2cncn2)=N\Nc2nc(-c3ccc(Cl)cc3)cs2)cc1	32 µg/mL (≈ 74.5 µM)	9.65 mm	18.8 mm	64 µg/mL (≈ 149 µM)	32 µg/mL (≈ 74.5 µM)	19.5 mm	20.4 mm	> 64 µg/mL	16 µg/mL (≈ 37.3 µM)	28.9 mm	inactive	inactive					
FC(F)(F)c1cc(-c2csc(N/N=C(/Cn3cncn3)c3ccc(Cl)cc3)n2)cc(C(F)(F)F)c1	32 µg/mL (≈ 60.3 µM)	15.6 mm	11.2 mm	> 64 µg/mL	> 64 µg/mL	8.66 mm	20.7 mm	> 64 µg/mL	32 µg/mL (≈ 60.3 µM)	26.1 mm	inactive	inactive					
Fc1ccc(/C(Cn2cncn2)=N\Nc2nc(-c3cc(C(F)(F)F)cc(C(F)(F)F)c3)cs2)cc1	inactive	14.9 mm			64 µg/mL (≈ 124 µM)	13.8 mm		> 64 µg/mL	32 µg/mL (≈ 62.2 µM)	23.9 mm	inactive	inactive	inactive	inactive	inactive		
O=[N+]([O-])c1ccc(/C(Cn2cncn2)=N\Nc2nc(-c3cc(C(F)(F)F)cc(C(F)(F)F)c3)cs2)cc1	inactive		17.2 mm	64 µg/mL (≈ 118 µM)	inactive				64 µg/mL (≈ 118 µM)	16.8 mm	inactive	inactive			inactive	inactive	diameter of the inhibition zone (DIZ) (Aspergillus niger [10]): inactive; MIC (Escherichia coli [12]): inactive
Fc1ccc(-c2csc(N/N=C(/Cn3cncn3)c3cc(C(F)(F)F)cc(C(F)(F)F)c3)n2)cc1	> 64 µg/mL		21.2 mm	64 µg/mL (≈ 124 µM)	32 µg/mL (≈ 62.2 µM)	17.3 mm	19.4 mm		16 µg/mL (≈ 31.1 µM)	22.9 mm						inactive	MIC (Bacillus subtilis [7]; NCIM 2250, 24 h): > 64 µg/mL; zone of inhibition at 100 µg/disc (Bacillus subtilis [8]): 9.77 mm; MIC (Escherichia coli [12]): inactive
Brc1ccc(/C(Cn2cncn2)=N\Nc2nc(-c3ccc(Br)cc3)cs2)cc1	> 64 µg/mL	10.9 mm			> 64 µg/mL	15.3 mm	13.9 mm	> 64 µg/mL			inactive	inactive	inactive	inactive			MIC (Pseudomonas aeruginosa [2]): inactive; diameter of the inhibition zone (DIZ) (Pseudomonas aeruginosa [5]): inactive
O=[N+]([O-])c1ccc(/C(Cn2cncn2)=N\Nc2nc(-c3ccc(Br)cc3)cs2)cc1	inactive	11 mm			inactive			> 64 µg/mL	64 µg/mL (≈ 132 µM)	19.8 mm	inactive	inactive	inactive	inactive	inactive		diameter of the inhibition zone (DIZ) (Aspergillus niger [10]): inactive
Fc1ccc(/C(Cn2cncn2)=N\Nc2nc(-c3ccc(Br)cc3)cs2)cc1	64 µg/mL (≈ 140 µM)				64 µg/mL (≈ 140 µM)	15.8 mm	14.8 mm	64 µg/mL (≈ 140 µM)	32 µg/mL (≈ 70 µM)	18.2 mm	inactive	inactive	inactive	inactive		inactive	
